{
  "source": "paper PMC7580710",
  "about": "(Pharmacology Research & Perspectives, 2020)",
  "key": {"[1]": {"assay": "Plasma pharmacokinetics after intravenous", "type": "in vivo, Sprague Dawley rats", "conditions": "rat, 2.5 mg i.v., plasma sampled for 3 days", "method_in_brief": "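Adult male Sprague Dawley rats (350-400 g) under isoflurane (5% induction, 1%-3% maintenance) got one internal jugular injection. Blood was taken by terminal cardiac puncture from 0 to 72 h (N = 3 per time) and plasma separated cold. Levels were measured in duplicate by LC-MS/MS after protein precipitation with analog internal standard (curve 1.0-500 ng/mL). Data were fitted with a three-compartment naïve-pooled model, extended least-squares, variance-weighted.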"}, "[2]": {"assay": "Urinary excretion", "type": "in vivo, Sprague Dawley rats", "conditions": "rat, i.v., urine from bladder"}, "[3]": {"conditions": "cited from earlier work"}, "[4]": {"conditions": "3 hours, or 1, 2, 3, and 7 days after injection; cited from earlier work"}},
  "note": "Peptide text beside a SMILES is read from it. * marks the point of attachment. Lauroyl = CCCCCCCCCCCC(=O)*",
  "data": [
    {"smiles": "CCCCCCCCCCCC(=O)NCCCC[C@H](NC(=O)[C@@H](NC(=O)[C@@H](NC(=O)[C@H](C)NC(=O)[C@H](C)NC(=O)[C@H](CCCCN)NC(=O)[C@H](CCCCN)NC(=O)[C@H](CS)NC(=O)[C@H](CCCCN)NC(=O)[C@@H]1CCCN1C(=O)[C@H](CC(C)C)NC(=O)[C@@H](NC(=O)[C@H](Cc1c[nH]c2ccccc12)NC(=O)[C@H](CC(C)C)NC(=O)[C@@H](N)CCCCN)C(C)C)C(C)C)C(C)C)C(N)=O", "note": "[collagen‐targeted PA] (H-KLWVLPKCKKAAVVK(Lauroyl)-NH2)", "values": [
      {"measurement": "observed terminal half-life (not to be interpreted as elimination half-life)", "setting": "[1]", "result": 42.6, "unit": "h"},
      {"measurement": "presence of the target peptide in urine by LC-MS/MS", "setting": "[2]", "result": "did not show the presence of the target peptide"},
      {"measurement": "CAC for this fiber", "setting": "[3]", "result": "below 1 µM"},
      {"measurement": "critical aggregation concentration (CAC)", "setting": "[3]; collagen-targeted PA with Alexa Fluor 546, nanofibers at neutral pH", "result": "< 300", "unit": "nM"},
      {"measurement": "liver function profiles, coagulation panel, or chemistry panel", "setting": "[4]", "result": "no change"}
    ]}
  ]
}
